Test [1] addresses T1, Protease (Human immunodeficiency virus 1, UniProt Q9YQ12). Briefly: Inhibition of wild type HIV1 HXB2 protease at 100 uM.
Test [2] concerns the target T2, Human immunodeficiency virus type 1 protease (Human immunodeficiency virus 1, UniProt Q72874, L90M). The test is described as follows: Inhibition of HIV1 HXB2 protease L90M mutant at 100 uM. An outline of the steps:
(§1)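 Mutant HIV-1 HXB2 protease clones (I84V, L90M, or I84V+L90M), 70 ng per 100 µL reaction. Buffer: 0.1 M acetic acid, 1.1 M NaCl, pH 5.0. Enzyme preincubated 10 min at 37 °C with hexapeptide (11 twofold dilutions from 100 µM). Substrate (2.25 µg) then added and reacted 30 min at 37 °C. Fluorescence read every 60 s (ex 355/em 490 nm) against a no-inhibitor control.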

A short description of test [3]: Inhibition of HIV1 HXB2 protease […] mutant at 100 uM. The arrangement: species or system Human immunodeficiency virus 1. An outline of the steps:
as §1

The nature of test [4]: Inhibition of HIV1 HXB2 protease […], L90M mutant at 100 uM. More on the design: species or system Human immunodeficiency virus 1. An outline of the steps:
as §1

Test [5] concerns the target T1, Protease. Briefly: Inhibition of wild type HIV1 HXB2 protease. Summed up: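 HXB2 HIV-1 protease clone (35 ng per 100 µL) in 0.1 M acetic acid, 1.1 M NaCl, pH 5.0. Hexapeptide was preincubated with enzyme for 10 min at 37 °C. Substrate (2.25 µg) was then added and fluorescence (ex 355/em 490 nm) read over 30 min at 37 °C. Eleven twofold dilutions from 100 µM; 1 mM stocks in DMSO/water 1:2. Protease-plus-substrate control without inhibitor.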

Test [6] in a line: Inhibition of HIV1 HXB2 protease 184V mutant. More on the design: species or system Human immunodeficiency virus 1. An outline of the steps: as §1
The target in test [7] is T2, Human immunodeficiency virus type 1 protease. Briefly: Inhibition of HIV1 HXB2 protease L90M mutant. An outline of the steps:
as §1

Test [8] in a line: Inhibition of HIV1 HXB2 protease […], L90M mutant. The arrangement: species or system Human immunodeficiency virus 1. An outline of the steps:
as §1

Our source for the Ki values is ChEMBL document CHEMBL1155257, “Proteochemometrics mapping of the interaction space for retroviral proteases and their substrates” (Bioorg Med Chem, 2009).

Non-standard residues stand in square brackets, D forms with d. Residues, ends and D or L forms follow the SMILES beside them. Groups on a side chain read outwards from the residue. ξ: configuration not given here. *: point of attachment. Phe(4-Br) = N[C@@H](Cc1ccc(Br)cc1)C(=O)O; Phe(4-Cl) = N[C@@H](Cc1ccc(Cl)cc1)C(=O)O; Phe(4-NH2) = Nc1ccc(C[C@H](N)C(=O)O)cc1; 2Nal = N[C@@H](Cc1ccc2ccccc2c1)C(=O)O; hArg = N=C(N)NCCCC[C@H](N)C(=O)O; hPhe = N[C@@H](CCc1ccccc1)C(=O)O; Cha = N[C@@H](CC1CCCCC1)C(=O)O; Phg = N[C@H](C(=O)O)c1ccccc1; Nle = CCCC[C@H](N)C(=O)O; Dab = NCC[C@H](N)C(=O)O; Nva = CCC[C@H](N)C(=O)O; Dap = NC[C@H](N)C(=O)O; ξDab = NCCC(N)C(=O)O; ξDap = NCC(N)C(=O)O; Bn = c1ccc(C*)cc1

T1 sequence (Q9YQ12 whole entry): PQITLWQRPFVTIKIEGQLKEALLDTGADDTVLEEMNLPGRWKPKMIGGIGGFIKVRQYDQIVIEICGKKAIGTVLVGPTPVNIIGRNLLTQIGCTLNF

On to `CC(=O)N[C@@H](Cc1ccc(O)cc1)C(=O)N[C@@H](C)C(=O)N[C@H](C(=O)N1CCC[C@H]1C(=O)NCC(=O)N[C@H](C(=O)O)[C@H](C)O)[C@H](C)O`, for which the Ki entry in test [1], in test [2], in test [3] and in test [4] was “Not Active” in each case.

In the case of `CC(=O)N[C@@H](C)C(=O)N[C@@H](Cc1cnc[nH]1)C(=O)N[C@@H](Cc1ccc(O)cc1)C(=O)N[C@@H](C)C(=O)N[C@H](C(=O)N[C@@H](Cc1cnc[nH]1)C(=O)O)[C@@H](C)O` (Ac-AHYATH-OH), the Ki result in test [1], in test [2], in test [3] and in test [4] was “Not Active” each time.

As for `CC(=O)N[C@@H](CC(=O)O)C(=O)NCC(=O)NCC(=O)N[C@@H](C)C(=O)N[C@@H](CC(C)C)C(=O)N[C@@H](CO)C(=O)O` (Ac-DGGALS-OH), the Ki result in test [1], in test [2], in test [3] and in test [4] was “Not Active” throughout.

Take `CC(=O)NCC(=O)N[C@H](C(=O)N[C@@H](C)C(=O)N[C@@H](Cc1ccc(O)cc1)C(=O)N[C@@H](CO)C(=O)N[C@@H](CS)C(=O)O)[C@@H](C)O` (Ac-GTAYSC-OH): the Ki result in test [1], in test [2], in test [3] and in test [4] was “Not Active” throughout.

Consider `CC(=O)N1CCC[C@H]1C(=O)N[C@@H](Cc1ccc(O)cc1)C(=O)N[C@@H](C)C(=O)NCC(=O)N[C@@H](C)C(=O)N[C@@H](CCC(N)=O)C(=O)O` (Ac-PYAGAQ-OH), for which the Ki entry in test [1], in test [2], in test [3] and in test [4] was “Not Active” each time.

`CC(=O)N[C@@H](CO)C(=O)N1CCC[C@H]1C(=O)N[C@@H](C)C(=O)N[C@H](C(=O)N[C@@H](CCC(=O)O)C(=O)N[C@@H](C)C(=O)O)[C@@H](C)O` (Ac-SPATEA-OH): the Ki result in test [1], in test [2], in test [3] and in test [4] was “Not Active” throughout.

Regarding `CC(=O)N[C@@H](CO)C(=O)N[C@H](C(=O)N[C@@H](CCCNC(=N)N)C(=O)N[C@@H](CS)C(=O)N[C@@H](CO)C(=O)N[C@@H](Cc1c[nH]c2ccccc12)C(=O)O)C(C)C` (Ac-SVRCSW-OH), the Ki entry in test [1], in test [2], in test [3] and in test [4] was “Not Active” throughout.

As to `CC(=O)N[C@H](C(=O)N[C@@H](C)C(=O)N[C@@H](C)C(=O)NCC(=O)N[C@@H](CCCNC(=N)N)C(=O)N[C@H](C(=O)O)[C@@H](C)O)[C@@H](C)O` (Ac-TAAGRT-OH), the Ki result in test [1], in test [2], in test [3] and in test [4] was “Not Active” each time.

For `CC(=O)N[C@H](C(=O)N[C@@H](CC(N)=O)C(=O)N[C@H](C(=O)N[C@H](C(=O)N[C@@H](C)C(=O)N[C@@H](CC(=O)O)C(=O)O)[C@@H](C)O)[C@@H](C)O)[C@@H](C)O` (Ac-TNTTAD-OH), the Ki result in test [1], in test [2], in test [3] and in test [4] was “Not Active” each time.

`CC[C@H](C)[C@H](NC(=O)[C@H](Cc1cnc[nH]1)NC(=O)[C@H](C)NC(=O)[C@H](CO)NC(=O)[C@H](CCCNC(=N)N)NC(=O)[C@@H](NC(C)=O)C(C)C)C(=O)O` (Ac-VRSAHI-OH): the Ki entry in test [1], in test [2], in test [3] and in test [4] was “Not Active” in each case.

For `CCC[C@H](NC(=O)[C@H](Cc1ccc(O)cc1)NC(=O)[C@H](CCCCNC(=N)N)NC(=O)[C@H](CCSC)NC(=O)[C@@H](NC(=O)[C@@H](N)Cc1ccc2ccccc2c1)C(C)C)C(=O)O` (H-[2Nal]VM[hArg]Y[Nva]-OH), the Ki in test [5] is 5.4 µM; in test [6] it was 19.9 µM; in test [7] it was 6.9 µM; in test [8], 7.5 µM.

Regarding `CCCC[C@H](NC(=O)[C@H](Cc1ccc(OCc2ccccc2)cc1)NC(=O)[C@H](Cc1ccc(N)cc1)NC(=O)[C@H](CCCCN)NC(=O)[C@H](CC1CCCCC1)NC(=O)[C@@H](N)Cc1ccc2ccccc2c1)C(=O)O` (H-[2Nal][Cha]K[Phe(4-NH2)]Y(Bn)[Nle]-OH), the Ki in test [5] was 24.1 µM; in test [6] it was 31.6 µM; in test [7], 9.2 µM; in test [8] it was 56 µM.

As for `CSCC[C@H](NC(=O)[C@H](CC1CCCCC1)NC(=O)[C@@H](N)Cc1ccc2ccccc2c1)C(=O)N[C@@H](CCC(=O)O)C(=O)N[C@H](C(=O)N[C@@H](CC1CCCCC1)C(=O)O)c1ccccc1` (H-[2Nal][Cha]ME[Phg][Cha]-OH), the Ki was 5.5 µM in test [5], 3.9 µM in test [6], 2.4 µM in test [7] and 2.7 µM in test [8].

Turning to `CCCC[C@H](NC(=O)[C@@H](N)Cc1ccc2ccccc2c1)C(=O)NCC[C@H](N)C(=O)N[C@@H](CCC(=O)O)C(=O)N[C@@H](CCc1ccccc1)C(=O)N[C@@H](CCC)C(=O)O` (H-[Dab]([Nle-2Nal])E[hPhe][Nva]-OH), the Ki in test [5] was 22 µM; in test [3] it was “Not Active”; in test [4], “Not Active”; in test [7] it was 16.7 µM.

As for `CC(C)C[C@H](NC(=O)[C@H](Cc1ccccc1)NC(=O)[C@H](CCCCNC(=N)N)NC(=O)[C@@H](N)CNC(=O)[C@H](CC1CCCCC1)NC(=O)[C@@H](N)CCc1ccccc1)C(=O)O` (H-[Dap]([Cha-hPhe])[hArg]FL-OH), the Ki in test [5] was 4.6 µM; in test [3], “Not Active”; in test [4], “Not Active”; in test [7], 26.5 µM.

On to `CCC[C@H](NC(=O)[C@H](Cc1ccc2ccccc2c1)NC(=O)[C@H](CCCCNC(=N)N)NC(=O)[C@@H](N)CNC(=O)[C@H](CCC)NC(=O)[C@@H](N)CCc1ccccc1)C(=O)O` (H-[Dap]([Nva-hPhe])[hArg][2Nal][Nva]-OH), for which the Ki in test [5] is 5.2 µM; in test [6], 13.3 µM; in test [7], 23.6 µM; in test [8], 15.7 µM.

As for `NC(CCNC(=O)[C@H](CC1CCCCC1)NC(=O)[C@@H](N)Cc1ccc(Cl)cc1)C(=O)N[C@@H](CCC(=O)O)C(=O)N[C@@H](Cc1ccccc1)C(=O)N[C@@H](CC1CCCCC1)C(=O)O` (stereo not given in full) (H-[ξDab]([Cha-Phe(4-Cl)])EF[Cha]-OH), the Ki was 3.8 µM in test [5], “Not Active” in test [3], “Not Active” in test [4] and 31.1 µM in test [7].

As for `N=C(N)NCCC[C@H](NC(=O)C(N)CCNC(=O)[C@H](CC1CCCCC1)NC(=O)[C@@H](N)CCc1ccccc1)C(=O)N[C@@H](CCc1ccccc1)C(=O)N[C@@H](CC1CCCCC1)C(=O)O` (stereo not given in full) (H-[ξDab]([Cha-hPhe])R[hPhe][Cha]-OH), the inhibitory constant (Ki) was 2 µM in test [5], “Not Active” in test [3], “Not Active” in test [4] and 47.4 µM in test [7].

On to `CCC[C@H](NC(=O)[C@H](Cc1ccc2ccccc2c1)NC(=O)[C@H](CCC(=O)O)NC(=O)C(N)CNC(=O)[C@H](CC1CCCCC1)NC(=O)[C@@H](N)Cc1ccc2ccccc2c1)C(=O)O` (stereo not given in full) (H-[ξDap]([Cha-2Nal])E[2Nal][Nva]-OH), for which the Ki in test [5] is 12 µM; in test [6], 20.7 µM; in test [7] it was 9.7 µM; in test [8], 20.8 µM.

For `CC(C)C[C@H](NC(=O)[C@H](Cc1ccc(Br)cc1)NC(=O)[C@H](CCC(=O)O)NC(=O)C(N)CNC(=O)[C@H](CC1CCCCC1)NC(=O)[C@@H](N)Cc1ccc(Cl)cc1)C(=O)O` (stereo partly drawn) (H-[ξDap]([Cha-Phe(4-Cl)])E[Phe(4-Br)]L-OH), the Ki came out at 5.5 µM in test [5], 37.7 µM in test [6], 15.7 µM in test [7] and 34.6 µM in test [8].
